We go through 22 compounds from ChEMBL document CHEMBL4831560, “Design, Synthesis, and Biological Evaluation of APN and AKT Dual-Target Inhibitors” (ACS Med Chem Lett, 2021).

Structures are written as SMILES. Active and inactive are the calls of the source. The rule behind the calls is not given here.

Test [1] deals with T1, RAC-alpha serine/threonine-protein kinase (Homo sapiens, UniProt P31749). As to conditions: dose 200.0 nM, time 40.0 min.
For test [2], the target named is T2, Aminopeptidase N (Sus scrofa, UniProt P15145).
T2 sequence (P15145 whole entry): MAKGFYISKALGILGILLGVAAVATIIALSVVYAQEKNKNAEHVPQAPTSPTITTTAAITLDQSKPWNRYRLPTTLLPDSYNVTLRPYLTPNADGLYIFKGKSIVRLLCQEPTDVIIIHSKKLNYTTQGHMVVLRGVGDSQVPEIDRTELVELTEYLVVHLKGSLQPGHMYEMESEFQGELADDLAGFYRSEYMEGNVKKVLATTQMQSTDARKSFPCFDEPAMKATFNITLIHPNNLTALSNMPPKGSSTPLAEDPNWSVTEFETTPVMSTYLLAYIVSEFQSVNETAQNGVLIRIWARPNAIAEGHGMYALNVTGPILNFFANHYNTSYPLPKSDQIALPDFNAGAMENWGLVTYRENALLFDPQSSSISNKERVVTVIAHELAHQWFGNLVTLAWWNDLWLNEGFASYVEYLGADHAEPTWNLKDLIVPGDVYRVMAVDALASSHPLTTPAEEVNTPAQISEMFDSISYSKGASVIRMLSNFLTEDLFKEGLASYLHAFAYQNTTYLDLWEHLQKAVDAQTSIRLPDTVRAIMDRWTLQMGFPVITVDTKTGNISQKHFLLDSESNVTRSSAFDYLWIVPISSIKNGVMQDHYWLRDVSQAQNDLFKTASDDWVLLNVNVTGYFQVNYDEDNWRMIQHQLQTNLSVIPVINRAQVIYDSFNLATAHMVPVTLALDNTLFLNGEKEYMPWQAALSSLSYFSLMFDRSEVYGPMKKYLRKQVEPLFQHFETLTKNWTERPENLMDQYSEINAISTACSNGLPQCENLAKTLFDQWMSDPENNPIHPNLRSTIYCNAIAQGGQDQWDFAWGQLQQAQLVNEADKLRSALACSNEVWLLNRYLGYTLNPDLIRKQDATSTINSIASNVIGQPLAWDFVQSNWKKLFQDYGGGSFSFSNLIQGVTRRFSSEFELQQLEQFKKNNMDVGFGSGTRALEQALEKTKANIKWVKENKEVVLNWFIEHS
The test is described as follows: Inhibition of APN in pig kidney microsomes assessed as reduction in p-nitroanilide release using L-leu-p-nitroanilide as substrate incubated for 30 mins by UV absorption based analysis.

Test [3] has as its system NCI-H1975. The test is described as follows: Antiproliferative activity against human NCI-H1975 cells assessed as reduction in cell viability incubated for 72 hrs by MTT assay. The class given is functional, cell-based. As to conditions: NCI-H1975, 72 h.
The subject of test [4] is AGS. The experiment in a line: Antiproliferative activity against human AGS cells assessed as reduction in cell viability incubated for 72 hrs by MTT assay. It is filed as functional, cell-based. On the technique in general: Formazan colour is commonly taken as a measure of viable cells.
For test [5], the system named is HUVEC. The experiment in a line: Anti-angiogenic activity against HUVEC cells assessed as inhibition of tubular structure formation at 10 uM […] by Matrigel based phase contrast microscopic analysis. To be noted: Homo sapiens. The class given is functional, cell-based.
Test [6] concerns MCF7. The test is described as follows: Antiproliferative activity against human MCF7 cells assessed as reduction in cell viability incubated for 72 hrs by MTT assay. The class given is functional, cell-based. As to conditions: MCF7, 72 h.
Test [7] has as its target T1, RAC-alpha serine/threonine-protein kinase. The test is described as follows: Inhibition of AKT1 (unknown origin) incubated for 40 mins in presence of ATP by Kinase-Glo reagent based luminescence analysis. (In general: In Kinase-Glo more light means more ATP remaining.)
The target of test [8] is T3, Serine/threonine-protein kinase AKT (Homo sapiens) (UniProt P31751+Q9Y243+P31749). The test is described as follows: Inhibition of AKT in human AGS cells assessed as inhibition of GSK3beta phosphorylation incubated for up to 6 hrs by immunoblot analysis. As to conditions: dose 2-10 µM, time hrs <=6. The class given is cell-based. The method, boiled down:
(§1)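 Western blot in AGS cells treated with DMSO or compound at 2 or 10 μM for 2 or 6 h. Phospho-GSK3β was probed with β-actin as loading control and blots were quantified. Three independent experiments were run, with Student's two-tailed t test against control.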
On the technique in general: A western blot detects proteins with antibodies after separation by electrophoresis.

Test [9] deals with T3, Serine/threonine-protein kinase AKT (Homo sapiens). The test is described as follows: Inhibition of AKT in human AGS cells assessed as inhibition of GSK3beta phosphorylation up to 10 uM by immunoblot analysis. The class given is cell-based. As to conditions: dose microM <=10, time 2-6 hrs, TDE = time-dependent effect. The method, boiled down:
as §1

The target in test [10] is T4, Aminopeptidase N (Sus scrofa) (UniProt P15145).
T4 sequence (whole entry): T2 sequence (P15145 whole entry)
The test is described as follows: Potency index, ratio of bestatin IC50 to test compound IC50 for inhibition of APN in pig kidney microsomes assessed as reduction in p-nitroanilide release using L-leu-p-nitroanilide as substrate incubated for 30 mins by UV absorption based analysis.

T1 sequence (P31749 whole entry): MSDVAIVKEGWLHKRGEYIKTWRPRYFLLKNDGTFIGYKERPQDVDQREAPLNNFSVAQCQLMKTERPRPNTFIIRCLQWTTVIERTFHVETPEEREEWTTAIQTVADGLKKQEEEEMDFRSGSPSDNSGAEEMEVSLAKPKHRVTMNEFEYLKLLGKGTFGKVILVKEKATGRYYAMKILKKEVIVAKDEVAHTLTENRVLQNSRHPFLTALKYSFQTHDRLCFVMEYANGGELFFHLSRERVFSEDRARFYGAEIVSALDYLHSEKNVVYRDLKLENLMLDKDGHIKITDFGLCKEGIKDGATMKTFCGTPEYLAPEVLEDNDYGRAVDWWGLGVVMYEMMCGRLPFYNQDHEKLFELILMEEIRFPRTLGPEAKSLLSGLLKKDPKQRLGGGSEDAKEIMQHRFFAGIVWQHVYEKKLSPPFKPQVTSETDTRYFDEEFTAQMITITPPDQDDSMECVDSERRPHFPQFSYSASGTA
T3 sequence (P31749 whole entry, looked up): as the sequence (P31749 whole entry) above
T3 sequence (P31751 whole entry, looked up): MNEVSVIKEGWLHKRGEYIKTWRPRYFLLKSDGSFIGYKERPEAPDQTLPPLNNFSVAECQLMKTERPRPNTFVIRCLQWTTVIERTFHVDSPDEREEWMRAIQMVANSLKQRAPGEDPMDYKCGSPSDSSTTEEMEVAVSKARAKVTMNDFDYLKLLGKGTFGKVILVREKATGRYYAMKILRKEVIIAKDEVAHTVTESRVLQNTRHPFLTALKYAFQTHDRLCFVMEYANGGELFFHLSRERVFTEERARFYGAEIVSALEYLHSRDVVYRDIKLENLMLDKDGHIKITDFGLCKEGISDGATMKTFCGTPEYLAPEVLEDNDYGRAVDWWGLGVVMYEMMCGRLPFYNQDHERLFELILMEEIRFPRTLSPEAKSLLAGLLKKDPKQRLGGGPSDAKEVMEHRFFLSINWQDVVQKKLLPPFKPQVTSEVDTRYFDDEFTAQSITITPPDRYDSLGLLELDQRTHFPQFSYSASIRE
T3 sequence (Q9Y243 whole entry, looked up): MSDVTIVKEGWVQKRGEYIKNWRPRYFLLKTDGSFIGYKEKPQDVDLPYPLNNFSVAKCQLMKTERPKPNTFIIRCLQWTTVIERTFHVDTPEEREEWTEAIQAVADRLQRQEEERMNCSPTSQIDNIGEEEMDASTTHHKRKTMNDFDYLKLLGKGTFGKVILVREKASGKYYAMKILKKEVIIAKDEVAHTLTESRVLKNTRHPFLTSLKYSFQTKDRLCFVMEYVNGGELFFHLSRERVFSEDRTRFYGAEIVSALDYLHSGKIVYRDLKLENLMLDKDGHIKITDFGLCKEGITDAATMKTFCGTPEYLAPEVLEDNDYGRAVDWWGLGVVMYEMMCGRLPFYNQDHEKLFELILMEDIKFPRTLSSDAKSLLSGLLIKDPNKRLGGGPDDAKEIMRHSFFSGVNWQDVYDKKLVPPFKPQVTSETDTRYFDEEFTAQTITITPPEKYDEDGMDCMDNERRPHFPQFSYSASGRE

For `O=C(NO)[C@@H](Cc1ccccc1)NC(=O)N1CCN(c2ncnc3[nH]ccc23)CC1`, in [1], the inhibition – broadly, the drop in the measured response relative to a control, in per cent – amounted to 11%. Besides, the IC50 (commonly the midpoint of a concentration-inhibition curve) in test [2] amounted to 260 nM.
`NC1(C(=O)N[C@@H](CCO)c2ccc(Cl)cc2)CCN(c2nc[nH]c3nccc2-3)CC1` [CAPIVASERTIB]: the figures for the IC50 in [3], in test [4] and in test [6] were 2.7 µM, 9.6 µM and 4.2 µM, respectively. Also, the result in test [5] was inactive.
For the compound `NC1(C(=O)N[C@H](C(=O)NO)c2ccccc2)CCN(c2ncnc3[nH]ccc23)CC1`, the inhibition in [1] was 35%. Also, the IC50 in test [2] came to 1490 nM.
In turn, `CC(C)C[C@@H](NC(=O)N1CCN(c2ncnc3[nH]ccc23)CC1)C(=O)NO` yielded an inhibition in [1] of 29%. Further, the IC50 in test [2] was 210 nM.
For `NC1(C(=O)N[C@H](Cc2ccccc2)C(=O)NO)CCN(c2ncnc3[nH]ccc23)CC1` the same measures were 21% and 670 nM.
With `CC(C)C[C@@H](NC(=O)C1(N)CCN(c2ncnc3[nH]ccc23)CC1)C(=O)NO`, the inhibition is 43% in test [1], “Dose-Dependent Effect” in test [8] and “Tde” in test [9]. Moreover, the IC50 came out at 27.4 µM in [3]; 270 nM in [7]; 52.4 µM in test [4]; 210 nM in test [2]; 32.7 µM in test [6]. Besides, the result in test [5] was Active.
Regarding `O=C(NO)[C@H](NC(=O)N1CCN(c2ncnc3[nH]ccc23)CC1)c1ccccc1`, the IC50 in [2] is 1040 nM.
`CC(C)[C@@H](NC(=O)C1(N)CCN(c2ncnc3[nH]ccc23)CC1)C(=O)NO`: the inhibition in test [1] was found to be 6%. Also, the IC50 in test [2] is 470 nM.
As to `CC(C)C[C@H](NC(=O)[C@@H](O)[C@H](N)Cc1ccccc1)C(=O)O` [UBENIMEX], the IC50 in [3], in test [4] and in [6] was > 200 µM throughout. The result in [5] was Active.
Take `COc1ccc(Cn2ccc3ccc(C(=O)NO)cc32)cc1`: the result in [5] was inactive.
With `NC1(C(=O)N[C@H](Cc2c[nH]c3ccccc23)C(=O)NO)CCN(c2ncnc3[nH]ccc23)CC1`, in test [1], the inhibition amounted to 3%. For the same compound, the IC50 in test [2] is 4160 nM.
The compound `CC(C)[C@H](NC(=O)C1(N)CCN(c2ncnc3[nH]ccc23)CC1)C(=O)NO` gave an inhibition in test [1] of 5%. Further, the IC50 in test [2] was 140000 nM.
Turning to `O=C(NC1CCN(c2ncnc3[nH]ccc23)CC1)N[C@@H](C(=O)NO)c1ccccc1`, the IC50 in test [2] is 5400 nM.
Take `NC1(C(=O)N[C@@H](Cc2c[nH]c3ccccc23)C(=O)NO)CCN(c2ncnc3[nH]ccc23)CC1`: the inhibition in test [1] turned out to be 5%. Also, the IC50 in test [2] was found to be 127000 nM.
In the case of `CC(C)C[C@@H](NC(=O)C1CCN(c2ncnc3[nH]ccc23)CC1)C(=O)NO`, the inhibition in test [1] worked out at 2%. The IC50 in test [2] was found to be 50 nM. Besides, the Ratio IC50 in [10] worked out at 70.
With `NC1(C(=O)N[C@@H](C(=O)NO)c2ccccc2)CCN(c2ncnc3[nH]ccc23)CC1`, in test [1], the inhibition amounted to 60%. Besides, the IC50 in [3] came to 20.3 µM; in test [7], 121 nM; in test [4] it was 30.7 µM; in test [2], 960 nM; in [6], 24.8 µM. Further, in [5], the result was Active.
With `NC1(C(=O)N[C@@H](Cc2ccccc2)C(=O)NO)CCN(c2ncnc3[nH]ccc23)CC1`, in test [1], the inhibition was determined as 2%. Also, in test [2], the IC50 amounted to 159000 nM.
As for `CC(C)C[C@@H](NC(=O)NC1CCN(c2ncnc3[nH]ccc23)CC1)C(=O)NO`, the inhibition in test [1] was 4%. In addition, the IC50 in test [2] stood at 710 nM.
`CC(C)C[C@H](NC(=O)C1(N)CCN(c2ncnc3[nH]ccc23)CC1)C(=O)NO` displayed an inhibition in test [1] of 7%. For the same compound, the IC50 in [2] worked out at 32400 nM.
For `O=C(NC1CCN(c2ncnc3[nH]ccc23)CC1)N[C@H](Cc1ccccc1)C(=O)NO` the same measures were 7% and 900 nM.
With `O=C(N[C@@H](C(=O)NO)c1ccccc1)C1CCN(c2ncnc3[nH]ccc23)CC1`, the IC50 in test [2] was 390 nM.
For the compound `O=C(N[C@H](Cc1ccccc1)C(=O)NO)C1CCN(c2ncnc3[nH]ccc23)CC1`, the inhibition in test [1] came to 7%. In test [2], the IC50 is 710 nM.
